Test results as given in paper PMC10824272 (Biomedicine & pharmacotherapy = Biomedecine & …, 2023).

How the values were obtained:
SW620 xenograft tumor = assay: Subcutaneous xenograft tumor study; assay type: in vivo, athymic nude mice
SW620 cells = assay: Cell viability; assay type: cell-based, human
Method in brief: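 Claudin-1-overexpressing SW480cld1 and SW620 cells grown in RPMI with 10% FBS and exposed for 72 hours to a range of test compound concentrations. Viability measured by PrestoBlue reagent. EC50 calculated from the concentration–viability data.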

[1] = Tissue bio-distribution in mice; assay type: in vivo; conditions: mouse, 5 mg/kg
SW480 cells = assay: Cell viability; assay type: cell-based, human; conditions: even at 25μM
SW480^cld1 cells [2] = assay: Anoikis-induced apoptosis assay; assay type: cell-based; conditions: claudin-1 overexpressed SW480^cld1
Method in brief: (§1)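 Anoikis induced by plating cells on poly-HEMA-coated culture plates. Apoptosis quantified with a cell death detection ELISA. Parental lines were cultured in RPMI with 10% FBS. Claudin-1-overexpressing SW480 and claudin-1-knockdown SW620 derivatives were used.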

SW480^cld1 cells [3] = assay: Transwell matrigel invasion assay; assay type: cell-based, human; conditions: PDS-0330 25μM; P < 0.0001 vs control and 20A
[4] = test system: pSrc, pAkt, Bcl2, Bcl-xL, survivin, cleaved PARP in SW620 and SW480^cld1 cells; assay: Immunoblotting of signaling and apoptosis markers; assay type: cell-based, human; conditions: PDS-0330 12.5 and 25μM
Method in brief: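 Treated cells (vehicle or 12.5 and 25 μM) lysed. 10–30 μg protein per lane resolved by SDS-PAGE and immunoblotted, with enhanced chemiluminescence detection on film. Antibodies included p-Src (Tyr416), pAkt and total Akt, with GAPDH or β-actin as loading reference.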

SW620^1C cells = assay: Anoikis-induced apoptosis assay; assay type: cell-based, human; conditions: claudin-1 knockdown SW620^1C
Method in brief: as §1

[5] = test system: claudin-1 overexpressed PDX tumor; assay: Chemo-resistant patient-derived xenograft; assay type: in vivo, athymic nude mice
Method in brief: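 Chemo-resistant PDX tumor fragments (~2mm3) implanted subcutaneously in 6-week-old athymic nude mice. Once tumors were palpable, dosed once weekly for four weeks (n=5 mice/group), vehicle controls included. Caliper volume from […], tracked over time. Tumor sections stained by IHC for Ki67 and cleaved PARP.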

[6] = Metabolic stability, phase I; assay type: in vitro ADME, human
Method in brief: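 Phase I stability in human liver microsomes (20 mg/ml stock), 100 mM potassium phosphate pH 7.4, 10 mM MgCl2, 2 mM NADPH. Mix pre-incubated 10 min at 37 °C. Output is percent parent remaining per time point. Elimination rate constant taken from first-order plot of ln area ratio versus time.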

[7] = PDS-0330 5mg/kg and 10mg/kg once/week for four weeks

In the case of `O=C(NC(=S)Nc1ccc(-c2nc3ccccc3o2)cc1)c1ccc2ccccc2c1` [PDS-0330, N-((4-(benzo[d]oxazol-2-yl)phenyl)carbamothioyl)-2-naphthamide], the “apoptosis in tumors (cleaved PARP, BclxL, survivin)” value (SW620 xenograft tumor; PDS-0330 5mg/Kg and 10mg/Kg) is reported as “increase in apoptosis”, the “proliferation in tumors (Ki67)” value (SW620 xenograft tumor; PDS-0330 5mg/Kg and 10mg/Kg) is reported as “reduced proliferation” and the “tumor volume and weight” value (SW620 xenograft tumor; PDS-0330 5mg/Kg and 10mg/Kg vs vehicle) is reported as “significant reduction”. For the same compound, the “tumor volume, combination with 5-FU” value (SW620 xenograft tumor; PDS-0330 and 5-FU in combination vs either alone) was “substantial reduction”, the EC50 (SW620 cells; Homo sapiens, SW-620, 72 h, read-out: EC50, cell viability) was 9.3 µM and the “CI index, % cell survival in combination with 5-FU” value (SW620 cells; PDS-0330 with 5-FU (5μM)) was less than 1. The “effect with oxaliplatin on cell survival” value (SW620 cells; PDS-0330 with oxaliplatin (1μM)) was “synergistic effect”, the concentration at 2 h ([1]; both, liver, ip) was 277 ng/g and the concentration at 8 h ([1]; both, liver, ip) was 807 ng/g. It also gave a concentration at 2 h ([1]; both, liver, po) of 17 ng/g, a concentration at 8 h ([1]; both, liver, po) of 5.8 ng/g and a concentration at 24 h ([1]; both, liver, po) of 10.5 ng/g. It also gave a concentration at 24 h ([1]; both, lungs, ip) of 93.7 ng/g, a concentration at 24 h ([1]; both, lungs, po) of 519 ng/g and a concentration at 24 h ([1]; liver, ip) of 407 ng/g. It also gave a concentration at 2 h ([1]; lungs, ip) of 338 ng/g, a concentration at 8 h ([1]; lungs, ip) of 76.9 ng/g and a concentration at 2 h ([1]; lungs, po) of 5 ng/g. For the same compound, the concentration at 8 h ([1]; lungs, po) was 473 ng/g, the “impact on SW480 cells” value (SW480 cells) was “no significant impact” and the resistance to anoikis (SW480^cld1 cells [2]) was “dramatically reduced the resistance to anoikis”. For the same compound, the cell invasion (SW480^cld1 cells [3]) was “significantly inhibited”, the Akt activation [4] was “suppressing Akt activation” and the “Bcl-2 and Bcl-xL expression” value [4] was “inhibiting”. The “anti-apoptotic proteins Bcl2, Bcl-xL and Survivin” value ([4]; SW480^cld1 and SW620) was “decrease”, the “apoptotic protein cleaved PARP” value ([4]; SW480^cld1 and SW620) was “increase” and the Src phosphorylation ([4]; SW620 and SW480^cld1) was “prevents Src phosphorylation”. For the same compound, the resistance to anoikis (SW620^1C cells) was “not affecting”, the “apoptosis in tumors (cleaved PARP, Bcl-xL, survivin)” value ([5]; PDS-0330 5mg/kg and 10mg/kg) was “increase in apoptosis” and the “proliferation in tumors (Ki67)” value ([5]; PDS-0330 5mg/kg and 10mg/kg) was “decreased proliferation”. The “mean tumor volume and tumor weight” value [5, 7] was “significantly reduced”, the primary tumor growth [5, 7] was “reduced primary tumor growth in a statistically significant manner” and the “drug remaining after 60 min” value ([6]; HLM, phase I metabolism, 60 min) was 90%. The “metabolism in the presence of HLM” value ([6]; phase I) was less than 15%.
